Screens from PubChem BioAssay.
Efflux pump mplx: inhibitors of Candida antifungal efflux pumps expressed in yeast; S. cerevisiae Candida pump triplex, Nile Red efflux; inhibition, % at 10 µM; 330,000 tested, 0.44% active; AID 485275;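 active = plate passing quality check with inhibition over a set limit, or well fluorescence over plate mean plus 4 SD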;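 note: Nile Red retained in pooled yeast measured as flow cytometry median fluorescence; 0% = buffer negative control and 100% = Enniatin B positive control; higher means more Nile Red kept so more efflux inhibition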
GalR3 antag: blocks the human galanin receptor 3 | O60755 | HEK293 GalR3-CNG cAMP membrane potential fluorescence; galR3 body fused to GalR1 C-terminus | inhibition, % at 3 µM | 360,000 tested, 0.44% active;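 active = inhibition above the screen-wide average plus 3 SD, cut at about 13% in these data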;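 note: forskolin and galanin both at EC90 stimulate the cells; cAMP rise reported by CNG channel membrane potential dye signal; 0% = forskolin plus galanin with DMSO and 100% = forskolin alone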
Calb FLC: affects C. albicans growth with fluconazole; AID 1979; growth inhibition, % (test concentration not listed); 300,000 tested, 0.57% active; C. albicans CaCi-2 (fluconazole-resistant clinical isolate) + fluconazole, Alamar Blue growth, 48 h;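 active = growth inhibition above about 58% in most replicates, limit read from the data, passing the limit was not always enough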;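 note: all wells also contain fluconazole at 8 µg/ml as a sub-toxic cotreatment; 0% = median of DMSO wells and 100% = median of geldanamycin control wells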
TAG inh: inhibitors of triacylglycerol accumulation; H9c2 cells, Nile Red lipid (TAG) fluorescence; cells loaded with 200 µM oleic acid; inhibition, % at 12.5 µM; 230,000 tested, 0.66% active;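 active = pattern-corrected inhibition of lipid staining of at least 50% with the nuclear-stain viability signal not falling by more than 50%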;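 note: 0% = DMSO wells and 100% = triacsin C control wells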
MC4R ag barr: agonists of human melanocortin 4 receptor (MC4R) beta-arrestin. 360,000 tested, 0.98% active. P32245. U2OS MC4R beta-arrestin complementation, luminescence; percent of melanotan II response, DMSO zero. activation, % at 8.9 µM;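 active = activation above a per-plate cutoff, the mean activation of sample wells on that plate plus 3 SD, cut at about 8% in these data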
Target sequence (P32245 whole entry, looked up): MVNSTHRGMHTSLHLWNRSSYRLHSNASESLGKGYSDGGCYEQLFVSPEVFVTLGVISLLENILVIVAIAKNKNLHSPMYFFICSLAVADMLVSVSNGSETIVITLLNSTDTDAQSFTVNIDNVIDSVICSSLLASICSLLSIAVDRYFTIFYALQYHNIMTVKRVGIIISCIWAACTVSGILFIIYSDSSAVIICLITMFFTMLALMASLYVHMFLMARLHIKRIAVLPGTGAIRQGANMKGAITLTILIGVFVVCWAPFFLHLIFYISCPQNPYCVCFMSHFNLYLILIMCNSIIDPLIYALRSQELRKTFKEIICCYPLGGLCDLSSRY
MC4R antag cAMP: antagonists of human melanocortin 4 receptor (MC4R). 360,000 tested, 0.48% active. P32245. AID 540295. MC4R-expressing cells, MTII-stimulated cAMP, LANCE TR-FRET. inhibition, % at 6.5 µM;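 active = inhibition above its plate's cutoff, the mean of tested wells on that plate plus 3 SD, cut at about 29% in these data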;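 note: 0% = Melanotan II alone and 100% = Melanotan II plus saturating MCL0020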
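Material – human MC4R-expressing U2OS cells · Repeats – no replicates · Detection – TR-FRET with Eu-cAMP and labeled anti-cAMP, 671 nm · Times – compound 30 min, challenge 1 h, detection 1 h · Compound – single nominal compound dose of 6.5 µM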
GalR3 conf: confirmation of human galanin receptor 3 antagonists; HEK293 GalR3 CNG cAMP biosensor, membrane potential fluorescence; galR3 fused to GalR1 carboxy tail; challenged with forskolin and galanin at EC90; shares compounds with GalR3 antag; inhibition, % at 3 µM; 1,600 tested, 59% active; AID 652245;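 active = inhibition above the primary screen's cutoff, the mean inhibition of all screened compounds plus 3 SD, cut at about 13% in these data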;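 note: 0% = forskolin plus galanin and 100% = forskolin alone with DMSO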
CNG parental: parental cell agonism counter-screen for GalR3 antagonists; activation, % at 3 µM; 1,600 tested, 10% active; HEK293-CNG parental cells, cAMP membrane potential fluorescence; normalised: DMSO wells 0%, forskolin wells 100%; AID 652268; shares compounds with GalR3 antag; in the data active = activation above about 1.3%
Starred values were filed as active, the others as inactive; nt = not tested or not shown. Compounds with a hit are over-represented: about 2.9% of the library has one in this group of screens.

SMILES	Efflux pump mplx	GalR3 antag	Calb FLC	TAG inh	MC4R ag barr	MC4R antag cAMP	GalR3 conf	CNG parental
C=C[C@H]1CN2CC[C@H]1C[C@H]2[C@H](O)c1ccnc2ccccc12	0.0	nt	nt	-15.7	-0.1	-1.9	nt	nt
C[n+]1c(-c2ccccc2)c2cc(N)ccc2c2ccc(N)cc21	8.5*	-1.0	92.7*	6.7	-0.7	-34.3	nt	nt
COc1ccc(CNCCc2c(C)[nH]c3ccc(OC(F)(F)F)cc23)c(OC)c1	0.1	24.2*	2.4	nt	5.5	9.5	90.4*	0.1
C/C(=N\N1CCCCCC1)c1c(O)n(-c2ccccc2)c(=O)[nH]c1=O	0.0	-0.2	-3.2	nt	-1.6	3.8	nt	nt
c1ccc(CCN2CCC3CCNC3C2)cc1 (centres undefined)	nt	-6.6	nt	nt	nt	nt	nt	nt
CCc1ccc(CN2CCN(Cc3ccc(SC)cc3)CC2)cc1	-0.2	50.0*	-15.2	nt	0.8	11.9	59.7*	1.4*
Cc1cc(N2CCNC[C@H]2C)ccc1N1CCN[C@@H](C)C1	nt	-6.5	nt	nt	nt	nt	nt	nt
CC[C@@H]1C[C@H]2CC[C@H](O2)[C@H](C)C(=O)O[C@@H](C)C[C@@H]2CC[C@@H](O2)[C@@H](C)C(=O)O[C@H](C)C[C@H]2CC[C@H](O2)[C@H](C)C(=O)O[C@@H](C)C[C@@H]2CC[C@@H](O2)[C@@H](C)C(=O)O1	nt	-1.4	nt	nt	nt	nt	nt	nt
COc1ccc2c(C)c(CC(=O)N3C[C@H]4C[C@@H](C3)c3cccc(=O)n3C4)c(=O)oc2c1C	-0.1	19.9*	-1.4	nt	-1.3	-0.1	3.9	0.1
